Data as given in PubChem BioAssay AID1753 (Vanderbilt High Throughput Screening Facility, 2009).
pEC50: −log10 of the molar value. Inconclusive results are not listed. Active and inactive are the calls of the source.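 The calls were made as follows: active = a converged dose-response curve, firm or less certain, in at least 2 of 3 replicates; inactive = the rest, inconclusive results apart.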

Test system: native HEK293 thallium flux, FluoZin2 fluorescence, ouabain
Assay: native HEK thallium flux modulation with ouabain, dose response, counter-screen for KCC2 modulator project, HEK cells, counterscreen (AID 1753)
In short: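 Material: Untransfected HEK cells, thallium flux | Buffer or medium: HBSS, 20 mM HEPES, 0.2 mM ouabain | Reagent: Thallium stimulus | Dosing: 11 points, 3-fold steps, up to 30 µM | Timing: Flux slope window 10–20 s after thallium addition | Signal: FluoZin2 fluorescence, 1 Hz kinetic imaging | Repeats: Three replicates, fitted individually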

Compound | EC50 | pEC50
O=C(NC(=S)Nc1ccc2c(c1)OCO2)c1ccc(Cl)cc1 | 75.7 nM (inactive) | –
O=C(NC(=S)Nc1cccc2cccnc12)c1cccs1 | 114 nM (inactive) | –
CC(C)c1ccc(OCC(=O)NNC(=O)c2cnccn2)cc1 | 12200 nM (inactive) | –
Cn1nnnc1SCCNCc1ccncc1 | 21 nM (inactive) | –
CCOc1[nH]n(-c2ccccc2)c(=O)c1C=Nc1ccc(F)cc1F | – | 5.84
COC(=O)[C@@H](NC(=O)O[C@@H]1C(=O)c2ccc(OC)cc2O[C@H]1c1cccc(C(F)(F)F)c1)C(C)C | – | 5.77
COc1ccc(-c2nnc(-c3ccc(OCC(C)C)cc3)o2)cc1 | 777 nM (inactive) | –
NC(=S)N=Nc1c(O)n(Cc2ccccc2)c2ccccc12 | 124 nM (inactive) | –
CC(=O)c1cccc(NC(=S)NC(=O)c2ccc(C)cc2)c1 | – | 6.05
COC(=O)c1sccc1NC(=S)OC | – | 5.74
COc1ccc(N2C(=S)N=C(Nc3cccc(C)c3)C23CCCCC3)cc1 | – | 5.72
Cc1nn(-c2ccccc2)c2sc(C(=O)N(Cc3ccco3)C(C)C(=O)NC(C)(C)C)cc12 (stereo not drawn) | 10400 nM (inactive) | –
COc1ccc(Cn2c(=S)[nH]c3ccccc32)cc1 | – | 6.36
Cc1onc(-c2ccccc2Cl)c1C(=O)NC(=S)Nc1ccc(C(C)C)cc1 | – | 6.75
Cc1ccc(-c2n[nH]c(=S)n2/N=C/C=C\c2ccccc2[N+](=O)[O-])cc1 | – | 5.83
NC(=S)N=Nc1c(O)n(Cc2ccc(F)cc2)c2ccccc12 | – | 5.65
CCOc1cccc(C(=O)NC(=S)Nc2cccc(C)c2)c1 | – | 5.14
CCCC(=O)OCC[N+](C)(C)C | 8.1 nM (inactive) | –
